Legend:
[1] = Antineoplastic activity against mouse S180A cells allografted in CD-1 mouse assessed as average survival at maximum effective dose administered qd for 6 days (reference value: 12.5 +/- 0.3 days); format: functional
Outline: (§1)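 Sarcoma 180 ascites cells were transplanted from a donor mouse bearing a 7-day tumour. Each agent was tested at 10–60 mg/kg/day, once daily for six consecutive days, starting 24 h after transplantation, in groups of 5–10 mice. Pooled untreated controls totalled 40 mice. Mice surviving beyond 50 days were counted as 50-day survivors, and body-weight change over therapy served as the toxicity index.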

[2] = Antineoplastic activity against mouse S180A cells allografted in CD-1 mouse assessed as mouse survival at maximum effective dose administered qd for 6 days measured for 50 days relative to control; format: functional; outline: as §1
[3] = Antineoplastic activity against mouse S180A cells allografted in CD-1 mouse assessed as maximum dose required for increase in mouse survival administered qd for 6 days; format: functional
[4] = Antineoplastic activity against mouse S180A cells allografted in CD-1 mouse assessed as average survival at maximum effective dose administered qd for 6 days relative to control; format: functional; outline: as §1
[5] = test system: Mus musculus; assay: Toxicity in CD-1 mouse allografted with mouse S180A cells assessed as change in body weight at maximum effective dose administered qd for 6 days (reference value: 23.2%); format: organism-based; settings: 144 h

| Structure (SMILES) | Survival [1] [days] | Survival [2] [%] | Activity [3] [mg/kg] | T/C [4] [%] | Activity [5] [%] |
| --- | --- | --- | --- | --- | --- |
| O=S(=O)(N/N=C/c1c2ccccc2cc[n+]1[O-])c1ccccc1 | 13.4 | 0 | 10 | 107 | 1.6 |
| O=S(=O)(Cc1ccccc1)N/N=C/c1cccc[n+]1[O-] | 35.2 | 40 | 40 | 282 | -0.3 |
| Cc1ccc(S(=O)(=O)N/N=C/c2ccccc2)cc1 | 14.4 | 0 | 20 | 115 | 15.1 |
| O=S(=O)(N/N=C/c1cccc[n+]1[O-])c1ccccc1 | 42.4 | 40 | 40 | 339 | -5.2 |
| Cc1ccc(S(=O)(=O)N/N=C/c2cccnc2)cc1 | 13.2 | 0 | 60 | 106 | 12.6 |
| O=S(=O)(Cc1ccccc1)N/N=C/c1ccncc1 | 21.2 | 0 | 60 | 169 | -3.3 |
| Cc1ccc(S(=O)(=O)N/N=C/c2ccc[n+]([O-])c2)cc1 | 13.6 | 0 | 60 | 109 | 0 |
| Cc1ccc(C(=O)N/N=C/c2cccc[n+]2[O-])cc1 | 11.2 | 0 | 60 | 90 | 10.2 |
| CS(=O)(=O)N/N=C/c1cccc[n+]1[O-] | 15.4 | 0 | 60 | 123 | 20 |
| Cc1ccc(S(=O)(=O)N/N=C/c2ccccc2[N+](=O)[O-])cc1 | 13.2 | 0 | 60 | 105 | 2.1 |
| Cc1ccc(S(=O)(=O)N/N=C/c2ccncc2)cc1 | 28.2 | 10 | 60 | 226 | -0.9 |
| CS(=O)(=O)N/N=C/c1ccncc1 | 13.4 | 0 | 20 | 107 | 18.6 |
| Cc1ccc(S(=O)(=O)N/N=C/c2ccccn2)cc1 | 15.4 | 0 | 10 | 123 | 20.1 |
| O=S(=O)(N/N=C/c1ccc2ccccc2[n+]1[O-])c1ccccc1 | 13.6 | 0 | 20 | 109 | 2.6 |
| Cc1ccc(C(=O)N/N=C/c2ccccn2)cc1 | 11.8 | 0 | 60 | 94 | 17.4 |
| Cc1ccc(S(=O)(=O)N/N=C/c2cc[n+]([O-])cc2)cc1 | 15.4 | 0 | 60 | 123 | 17.7 |

— ChEMBL document CHEMBL3271971, “Antineoplastic and biochemical properties of arylsulfonylhydrazones of 2-formylpyridine N-oxide” (J Med Chem, 1976)
